# Measurements taken from ChEMBL document CHEMBL1811848 (Bioorg Med Chem Lett, 2011).
# What was measured:
# Mus musculus [1] = assay: Reduction in serum triglyceride level in Swiss albino mouse at 10 mg/kg, po administered for 6 days relative to control; format: functional; design: scale not given: the % may be the effect or the level left
# How it was run: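 Male Swiss albino mice aged 6–8 weeks were given 10 mg/kg/day orally for 6 days. Serum triglyceride was expressed as % change versus vehicle controls, mean of n = 6.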
# [2] = Half life in fasting Wistar rat at 30 mg/kg, po; format: ADME, organism-based; design: dose 30 mg/kg, route oral; details: in vivo
# How it was run: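 Fasted male Wistar rats received one oral dose of 30 mg/kg. Plasma Cmax, T1/2 and Tmax are reported as mean ± SD of n = 3.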
# Mus musculus [3] = assay: Hypolipidemic activity in Swiss albino mouse assessed as reduction in triglyceride level at 0.003 mg/kg, po; format: functional; design: scale not given: the % may be the effect or the level left
# Mus musculus [4] = assay: Hypolipidemic activity in Swiss albino mouse assessed as reduction in triglyceride level at 0.03 mg/kg, po; format: functional; design: scale not given: the % may be the effect or the level left
# Mus musculus [5] = assay: Hypolipidemic activity in db/db mouse assessed as reduction in triglyceride level at 0.01 mg/kg, po; format: functional; design: scale not given: the % may be the effect or the level left
# Mus musculus [6] = assay: Hypolipidemic activity in db/db mouse assessed as reduction in triglyceride level at 0.1 mg/kg, po; format: functional; design: scale not given: the % may be the effect or the level left
# Mus musculus [7] = assay: Hypolipidemic activity in db/db mouse assessed as reduction in triglyceride level at 0.3 mg/kg, po; format: functional; design: scale not given: the % may be the effect or the level left
# Mus musculus [8] = species: Mus musculus; assay: Hypolipidemic activity in db/db mouse assessed as reduction in triglyceride level; format: functional
# Mus musculus [9] = assay: Antihyperglycemic activity in db/db mouse assessed as reduction in plasma glucose level at 0.1 mg/kg, po; format: functional; design: scale not given: the % may be the effect or the level left
# Rattus norvegicus [10] = assay: Toxicity in male Wistar rat assessed as liver to body weight ratio at 3 mg/kg, po measured after 28 days (reference value: 3.257 +/- 0.067); format: organism-based; design: dose 3 mg/kg, route oral; details: in vivo, 672 h
# Rattus norvegicus [11] = assay: Toxicity in male Wistar rat assessed as liver to body weight ratio at 30 mg/kg, po measured after 28 days (reference value: 3.257 +/- 0.067); format: organism-based; design: dose 30 mg/kg, route oral; details: in vivo, 672 h
# Rattus norvegicus [12] = assay: Toxicity in male Wistar rat assessed as kidney to body weight ratio at 30 mg/kg, po measured after 28 days (reference value: 0.745 +/- 0.012); format: organism-based; design: dose 30 mg/kg, route oral; details: in vivo, 672 h
# Rattus norvegicus [13] = assay: Toxicity in male Wistar rat assessed as spleen to body weight ratio at 3 mg/kg, po measured after 28 days (reference value: 0.215 +/- 0.007); format: organism-based; design: dose 3 mg/kg, route oral; details: in vivo, 672 h
# Rattus norvegicus [14] = assay: Toxicity in male Wistar rat assessed as brain to body weight ratio at 3 mg/kg, po measured after 28 days (reference value: 0.658 +/- 0.015); format: organism-based; design: dose 3 mg/kg, route oral; details: in vivo, 672 h
# Rattus norvegicus [15] = assay: Toxicity in male Wistar rat assessed as testes to body weight ratio at 30 mg/kg, po measured after 28 days (reference value: 1.075 +/- 0.106); format: organism-based, Testis; design: dose 30 mg/kg, route oral; details: in vivo, 672 h
# Rattus norvegicus [16] = assay: Toxicity in male Wistar rat assessed as epididymine to body weight ratio at 30 mg/kg, po measured after 28 days (reference value: 0.391 +/- 0.017); format: organism-based; design: dose 30 mg/kg, route oral; details: in vivo, 672 h
# Rattus norvegicus [17] = assay: Toxicity in male Wistar rat assessed as thymus to body weight ratio at 3 mg/kg, po measured after 28 days (reference value: 0.081+/- 0.013); format: organism-based; design: dose 3 mg/kg, route oral; details: in vivo, 672 h
# Rattus norvegicus [18] = assay: Toxicity in female Wistar rat assessed as liver to body weight ratio at 3 mg/kg, po measured after 28 days (reference value: 3.091 +/- 0.087); format: organism-based; design: dose 3 mg/kg, route oral; details: in vivo, 672 h
# Rattus norvegicus [19] = assay: Toxicity in female Wistar rat assessed as liver to body weight ratio at 30 mg/kg, po measured after 28 days (reference value: 3.091 +/- 0.087); format: organism-based; design: dose 30 mg/kg, route oral; details: in vivo, 672 h
# Rattus norvegicus [20] = assay: Toxicity in female Wistar rat assessed as kidney to body weight ratio at 3 mg/kg, po measured after 28 days (reference value: 0.733 +/- 0.007); format: organism-based; design: dose 3 mg/kg, route oral; details: in vivo, 672 h
# Rattus norvegicus [21] = assay: Toxicity in female Wistar rat assessed as spleen to body weight ratio at 30 mg/kg, po measured after 28 days (reference value: 0.237 +/- 0.012); format: organism-based; design: dose 30 mg/kg, route oral; details: in vivo, 672 h
# Rattus norvegicus [22] = assay: Toxicity in female Wistar rat assessed as adrenal to body weight ratio at 3 mg/kg, po measured after 28 days (reference value: 0.028 +/- 0.001); format: organism-based; design: dose 3 mg/kg, route oral; details: in vivo, 672 h
# Rattus norvegicus [23] = assay: Toxicity in female Wistar rat assessed as uterus to body weight ratio at 3 mg/kg, po measured after 28 days (reference value: 0.233 +/- 0.041); format: organism-based; design: dose 3 mg/kg, route oral; details: in vivo, 672 h
# Rattus norvegicus [24] = assay: Toxicity in male Wistar rat assessed as change in body weight at 3 mg/kg, po measured after 28 days relative to control; format: organism-based; design: dose 3 mg/kg, route oral; details: in vivo, 672 h
# Rattus norvegicus [25] = assay: Toxicity in male Wistar rat assessed as change in body weight at 30 mg/kg, po measured after 28 days relative to control; format: organism-based; design: dose 30 mg/kg, route oral; details: in vivo, 672 h
# Rattus norvegicus [26] = assay: Toxicity in male Wistar rat assessed as hemoglobin level at 3 mg/kg, po measured after 28 days (reference value: 13.66 +/- 0.23 g/dl); format: organism-based; design: dose 3 mg/kg, route oral; details: in vivo, 672 h
# Rattus norvegicus [27] = assay: Toxicity in male Wistar rat assessed as hemoglobin level at 30 mg/kg, po measured after 28 days (reference value: 13.66 +/- 0.23 g/dl); format: organism-based; design: dose 30 mg/kg, route oral; details: in vivo, 672 h
# Rattus norvegicus [28] = assay: Toxicity in male Wistar rat assessed as creatinine level at 3 mg/kg, po measured after 28 days (reference value: 0.47 +/- 0.03 mg/dl); format: organism-based; design: dose 3 mg/kg, route oral; details: in vivo, 672 h
# Rattus norvegicus [29] = assay: Toxicity in male Wistar rat assessed as […] level at 3 mg/kg, po measured after 28 days (reference value: 243.88 +/- 20.34 U/L); format: organism-based; design: dose 3 mg/kg, route oral; details: in vivo, 672 h
# Rattus norvegicus [30] = assay: Toxicity in male Wistar rat assessed as SGOT level at 30 mg/kg, po measured after 28 days (reference value: 135.14 +/- 6.89 U/L); format: organism-based; design: dose 30 mg/kg, route oral; details: in vivo, 672 h
# Rattus norvegicus [31] = assay: Toxicity in male Wistar rat assessed as SGPT level at 30 mg/kg, po measured after 28 days (reference value: 34.24 +/- 2.13 U/L); format: organism-based; design: dose 30 mg/kg, route oral; details: in vivo, 672 h
# Rattus norvegicus [32] = assay: Toxicity in male Wistar rat assessed as urea level at 3 mg/kg, po measured after 28 days (reference value: 30.52 +/- 0.79 mg/dl); format: organism-based; design: dose 3 mg/kg, route oral; details: in vivo, 672 h
# Rattus norvegicus [33] = assay: Toxicity in female Wistar rat assessed as Glucose level at 3 mg/kg, po measured after 28 days (reference value: 69.94 +/- 2.30 mg/dl); format: organism-based; design: dose 3 mg/kg, route oral; details: in vivo, 672 h
# Rattus norvegicus [34] = assay: Toxicity in female Wistar rat assessed as glucose level at 30 mg/kg, po measured after 28 days (reference value: 69.94 +/- 2.30 mg/dl); format: organism-based; design: dose 30 mg/kg, route oral; details: in vivo, 672 h
# Rattus norvegicus [35] = assay: Toxicity in female Wistar rat assessed as creatinine level at 3 mg/kg, po measured after 28 days (reference value: 0.42 +/- 0.04 mg/dl); format: organism-based; design: dose 3 mg/kg, route oral; details: in vivo, 672 h
# Rattus norvegicus [36] = assay: Toxicity in female Wistar rat assessed as creatinine level at 30 mg/kg, po measured after 28 days (reference value: 0.42 +/- 0.04 mg/dl); format: organism-based; design: dose 30 mg/kg, route oral; details: in vivo, 672 h
# Rattus norvegicus [37] = assay: Toxicity in female Wistar rat assessed as SGOT level at 30 mg/kg, po measured after 28 days (reference value: 155.70 +/- 6.56 U/L); format: organism-based; design: dose 30 mg/kg, route oral; details: in vivo, 672 h
# Rattus norvegicus [38] = assay: Toxicity in female Wistar rat assessed as SGPT level at 30 mg/kg, po measured after 28 days (reference value: 30.44 +/- 1.59 U/L); format: organism-based; design: dose 30 mg/kg, route oral; details: in vivo, 672 h
# Rattus norvegicus [39] = assay: Toxicity in male Wistar rat assessed as ALP level at 30 mg/kg, po measured after 28 days (reference value: 243.88 +/- 20.34 U/L); details: in vivo, 672 h
smiles,measurement,setting,value
CCO[C@@H](Cc1ccc(OCCc2nc(-c3ccc(C)s3)oc2C)cc1)C(=O)O,Activity,Mus musculus [1],88%
same,half-life,[2],7.4 h
same,Activity,Mus musculus [3],41.5%
same,Activity,Mus musculus [4],65.6%
same,Activity,Mus musculus [5],6.6%
same,Activity,Mus musculus [6],49.4%
same,Activity,Mus musculus [7],51.8%
same,ED50,Mus musculus [8],0.0188 mg/kg
same,Activity,Mus musculus [9],51.7%
same,Ratio,Rattus norvegicus [10],7.505
same,Ratio,Rattus norvegicus [11],8.099
same,Ratio,Rattus norvegicus [12],0.955
same,Ratio,Rattus norvegicus [13],0.223
same,Ratio,Rattus norvegicus [14],0.72
same,Ratio,Rattus norvegicus [15],1.356
same,Ratio,Rattus norvegicus [16],0.432
same,Ratio,Rattus norvegicus [17],0.089
same,Ratio,Rattus norvegicus [18],6.221
same,Ratio,Rattus norvegicus [19],7.075
same,Ratio,Rattus norvegicus [20],0.804
same,Ratio,Rattus norvegicus [21],0.26
same,Ratio,Rattus norvegicus [22],0.02
same,Ratio,Rattus norvegicus [23],0.176
same,Activity,Rattus norvegicus [24],33.99%
same,Activity,Rattus norvegicus [25],24.01%
same,Activity,Rattus norvegicus [26],12.2 g/dL
same,Activity,Rattus norvegicus [27],12.46 g/dL
same,Activity,Rattus norvegicus [28],0.36 mg/dL
same,Activity,Rattus norvegicus [29],470.5 U/L
same,Activity,Rattus norvegicus [30],245.24 U/L
same,Activity,Rattus norvegicus [31],33.03 U/L
same,Activity,Rattus norvegicus [32],31.24 mg/dL
same,Activity,Rattus norvegicus [33],91.88 mg/dL
same,Activity,Rattus norvegicus [34],91.79 mg/dL
same,Activity,Rattus norvegicus [35],0.36 mg/dL
same,Activity,Rattus norvegicus [36],0.41 mg/dL
same,Activity,Rattus norvegicus [37],224 U/L
same,Activity,Rattus norvegicus [38],35.21 U/L
same,Activity,Rattus norvegicus [39],679.13 U/L
